Data set [1] concerns Mus musculus. Nature of the data set: Anticonvulsant activity in ip dosed CF1 albino mouse assessed as protection against subcutaneous pentetrazole-induced seizure after 0.25 hrs. Type of data set: functional. The essentials: (§1)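 Male CF-1 mice, ip in 0.5% methylcellulose; pentetrazole at CD97 (85 mg/kg) injected subcutaneously in a loose fold of neck skin. Observed 30 min; absence of even a threshold seizure (single clonic spasm lasting at least 5 s) counted as protection. Scored protected/tested, or ED50.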

The test system of data set [2] is Mus musculus. Put plainly: Anticonvulsant activity in ip dosed CF1 albino mouse assessed as protection against maximal electroshock-induced seizure after 0.25 hrs. The data set is classed as functional. In a few lines:
(§2)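 Male CF-1 mice dosed ip as suspension in 0.5% methylcellulose. Corneal electrodes deliver 60 Hz alternating current, 50 mA for […], after a drop of 0.5% tetracaine HCl in 0.9% NaCl per eye. Protection means abolition of hindlimb tonic extension; scored as protected/tested, or ED50 with 95% confidence interval.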

Data set [3] relates to Mus musculus. Put plainly: Protective index, ratio of TD50 for ip dosed CF1 albino mouse to ED50 for ip dosed CF1 albino mouse assessed as protection against maximal electroshock-induced seizure after 0.25 hrs. Type of data set: functional.
The subject of data set [4] is Mus musculus. Nature of the data set: Anticonvulsant activity in CF1 albino mouse assessed as protection against subcutaneous pentetrazole-induced seizure at 100 mg/kg, ip after 0.5 hrs. The data set is classed as functional, organism-based. The essentials: as §1
Data set [5] relates to Mus musculus. Put plainly: Neurotoxicity in CF1 albino mouse assessed as unable to grasp rotarod and death at 100 mg/kg, ip after 0.5 hrs by rotarod test. The data set is classed as toxicity, organism-based. The conditions noted are these: in vivo. The essentials: (§3)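 Male albino CF-1 mice dosed ip with compound suspended in 0.5% methylcellulose, then placed on a 1-inch knurled plastic rod turning at 6 rpm. A fall three times within 1 min counted as neurotoxicity. Observations were made at 0.5 h and 4 h after dosing. Result given as animals showing toxicity per animals tested, with the kind of toxicity recorded.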

For data set [6], the system named is Mus musculus. Nature of the data set: Anticonvulsant activity in CF1 albino mouse assessed as protection against maximal electroshock-induced seizure at 30 mg/kg, ip after 4 hrs. The data set is classed as functional, organism-based. The essentials: as §2
For orientation: The maximal electroshock test induces tonic seizures with an electrical stimulus.

The subject of data set [7] is Mus musculus. Put plainly: Anticonvulsant activity in CF1 albino mouse assessed as protection against subcutaneous pentetrazole-induced seizure at 30 mg/kg, ip after 4 hrs. Type of data set: functional, organism-based. In a few lines: as §1
In data set [8] the test system is Mus musculus. Nature of the data set: Neurotoxicity in CF1 albino mouse at 300 mg/kg, ip after 4 hrs by rotarod test. Type of data set: toxicity, organism-based. The following applies: in vivo. The essentials:
(§4)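 Rotarod neurotoxicity in male albino CF-1 mice dosed ip with compound suspended in 0.5% methylcellulose. Animal placed on a 1 inch diameter knurled plastic rod rotating at 6 rpm. Neurotoxicity scored when the animal falls off three times within 1 min. Readout is number of animals toxic/number tested at the stated time after dosing. TD50 with 95% confidence interval from the quantitative study.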

In data set [9] the test system is Mus musculus. Put plainly: Neurotoxicity in CF1 albino mouse at 30 mg/kg, ip after 4 hrs by rotarod test. The conditions noted are these: in vivo. The data set is classed as toxicity, organism-based. The essentials:
as §4
For orientation: The rotarod test checks motor coordination on a turning rod.

For data set [10], the target named is Histamine H3 receptor (Homo sapiens, UniProt Q9Y5N1). Nature of the data set: Displacement of [3H]-Nalpha-methylhistamine from human recombinant histamine H3 receptor expressed in HEK293 cells after 90 mins. The data set is classed as cell-based.
The subject of data set [11] is Mus musculus. Put plainly: Neurotoxicity in CF1 albino mouse at 30 mg/kg, ip after 0.5 hrs by rotarod test. The data set is classed as toxicity, organism-based. The conditions noted are these: in vivo. The essentials: as §4
For data set [12], the system named is Mus musculus. Put plainly: Neurotoxicity in CF1 albino mouse assessed as death at 300 mg/kg, ip after 0.5 hrs by rotarod test. Type of data set: toxicity, organism-based. The following applies: in vivo. In a few lines: as §3
In data set [13] the test system is Mus musculus. Nature of the data set: Anticonvulsant activity in CF1 albino mouse assessed as protection against maximal electroshock-induced seizure at 100 mg/kg, ip after 0.5 hrs. Type of data set: functional, organism-based. The essentials:
as §2

Data set [14] concerns Mus musculus. Nature of the data set: Anticonvulsant activity in CF1 albino mouse assessed as protection against maximal electroshock-induced seizure at 30 mg/kg, ip after 0.5 hrs. Type of data set: functional, organism-based. In a few lines:
as §2

Data set [15] deals with Mus musculus. Nature of the data set: Anticonvulsant activity in CF1 albino mouse assessed as protection against maximal electroshock-induced seizure at 100 mg/kg, ip after 4 hrs. Type of data set: functional, organism-based. The essentials:
as §2

The subject of data set [16] is Mus musculus. Put plainly: Anticonvulsant activity in CF1 albino mouse assessed as protection against subcutaneous pentetrazole-induced seizure at 30 mg/kg, ip after 0.5 hrs. Type of data set: functional, organism-based. In a few lines:
as §1

The test system of data set [17] is Mus musculus. Nature of the data set: Neurotoxicity in CF1 albino mouse at 100 mg/kg, ip after 4 hrs by rotarod test. The following applies: in vivo. The data set is classed as toxicity, organism-based. In a few lines: as §4
In data set [18] the test system is Mus musculus. Put plainly: Anticonvulsant activity in CF1 albino mouse assessed as protection against subcutaneous pentetrazole-induced seizure at 100 mg/kg, ip after 4 hrs. Type of data set: functional, organism-based. The essentials:
as §1

In data set [19] the test system is Mus musculus. Nature of the data set: Neurotoxicity in CF1 albino mouse at 3 mg/kg, ip after 0.5 hrs by rotarod test. Type of data set: toxicity, organism-based. The conditions noted are these: in vivo. In a few lines:
as §4

Data set [20] relates to Mus musculus. Put plainly: Anticonvulsant activity in CF1 albino mouse assessed as protection against maximal electroshock-induced seizure at 3 mg/kg, ip after 0.5 hrs. Type of data set: functional, organism-based. In a few lines: as §2
Data set [21] relates to Rattus norvegicus. Put plainly: Anticonvulsant activity in Sprague-Dawley rat assessed as protection against maximal electroshock-induced seizure at 30 mg/kg, po. The data set is classed as functional.
Data set [22] deals with Mus musculus. Put plainly: Neurotoxicity in CF1 albino mouse at 10 mg/kg, ip after 0.5 hrs by rotarod test. Type of data set: toxicity, organism-based. The following applies: in vivo. The essentials:
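Rotarod neurotoxicity in male CF-1 mice dosed ip as 0.5% methylcellulose suspension: mouse placed on 1 inch knurled rod rotating at 6 rpm; toxicity when the animal falls off three times within 1 min, with other signs noted. Scored as toxic/tested at 0.5 h and 4 h.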

The test system of data set [23] is Mus musculus. Put plainly: Anticonvulsant activity in CF1 albino mouse assessed as protection against maximal electroshock-induced seizure at 10 mg/kg, ip after 0.5 hrs. The data set is classed as functional, organism-based. In a few lines:
as §2

Data set [24] concerns Mus musculus. Nature of the data set: Anticonvulsant activity in CF1 albino mouse assessed as protection against 6 Hz-psychomotor-induced seizure at 50 mg/kg, ip after 4 hrs. The data set is classed as functional, organism-based. In a few lines: (§5)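 Male CF-1 mice, ip suspension in 0.5% methylcellulose. Corneal stimulation 0.2 ms monopolar rectangular pulses at 6 Hz, 32 mA for 3 s via constant-current device; mice without minimal clonic phase seizure counted protected. Groups of four; read at 0.25, 0.5, 1, 2, 4 h; result as protected/tested.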

Data set [25] concerns Mus musculus. Nature of the data set: Anticonvulsant activity in CF1 albino mouse assessed as protection against 6 Hz-psychomotor-induced seizure at 50 mg/kg, ip after 2 hrs. The data set is classed as functional, organism-based. In a few lines:
as §5

The subject of data set [26] is Mus musculus. Put plainly: Anticonvulsant activity in CF1 albino mouse assessed as protection against 6 Hz-psychomotor-induced seizure at 50 mg/kg, ip after 1 hr. Type of data set: functional, organism-based. In a few lines:
as §5

Data set [27] concerns Mus musculus. Put plainly: Anticonvulsant activity in CF1 albino mouse assessed as protection against 6 Hz-psychomotor-induced seizure at 50 mg/kg, ip after 0.5 hrs. The data set is classed as functional, organism-based. The essentials: as §5
Data set [28] has as its system Mus musculus. Put plainly: Neurotoxicity in CF1 albino mouse at 50 mg/kg, ip after 1 hr by rotarod test. Type of data set: toxicity, organism-based. The following applies: in vivo. The essentials: as §4
Data set [29] deals with Mus musculus. Nature of the data set: Neurotoxicity in CF1 albino mouse at 50 mg/kg, ip after 2 hrs by rotarod test. The conditions noted are these: in vivo. Type of data set: toxicity, organism-based. In a few lines: as §4
Data set [30] has as its system Mus musculus. Nature of the data set: Neurotoxicity in CF1 albino mouse at 50 mg/kg, ip after 4 hrs by rotarod test. Type of data set: toxicity, organism-based. The following applies: in vivo. In a few lines:
as §4

The source made the active and inactive calls. Bounds are passed on as bounds.

Sequence of Histamine H3 receptor (Q9Y5N1 whole entry): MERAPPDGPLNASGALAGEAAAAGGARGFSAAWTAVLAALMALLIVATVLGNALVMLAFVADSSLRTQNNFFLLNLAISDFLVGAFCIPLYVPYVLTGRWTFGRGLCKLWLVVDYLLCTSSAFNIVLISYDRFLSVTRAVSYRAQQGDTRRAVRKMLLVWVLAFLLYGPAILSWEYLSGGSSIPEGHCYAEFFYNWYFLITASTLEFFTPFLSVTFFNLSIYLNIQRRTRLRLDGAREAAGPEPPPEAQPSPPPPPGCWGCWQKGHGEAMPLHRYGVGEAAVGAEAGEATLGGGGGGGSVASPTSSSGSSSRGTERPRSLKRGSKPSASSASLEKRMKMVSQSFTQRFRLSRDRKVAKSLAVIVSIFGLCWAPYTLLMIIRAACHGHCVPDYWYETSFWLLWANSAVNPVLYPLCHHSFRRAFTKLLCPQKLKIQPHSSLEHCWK

On to `Nc1nnc(-c2cccc(Cl)c2Cl)c(N)n1` [LAMOTRIGINE], for which the ED50 was above 40 mg/kg in data set [1] and 7.47 mg/kg in data set [2]. Also, the “Ratio TD50/ED50” value in [3] stood at 4.

Consider `CC1CCCN(CCCCCCCOc2cccc(Cl)c2)C1.O=C(O)C(=O)O` (stereo unspecified), for which the result in data set [4], in data set [6], in data set [7], in data set [14], in data set [16] and in data set [18] was inactive. Further, the Activity result in [5] is reported as “Toxic”; in [8], “Non-toxic”; in [9], “Non-toxic”; in [11], “Non-toxic”; in data set [12], “Toxic”; in [17] it was “Non-toxic”. Further, in data set [10], the Ki stood at 466 nM. For the same compound, the outcome in data set [13] and in data set [15] was Active.

Take `Clc1ccc(OCCCCCN2CCCCC2)cc1.O=C(O)C(=O)O`: the outcome in [4], in data set [6], in data set [7], in data set [20], in data set [21] and in data set [16] was inactive. Further, the result in data set [18] and in data set [23] was inactive. For the same compound, the Activity entry is “Non-toxic” in data set [19]; “Toxic” in [5]; “Non-toxic” in data set [8]; “Non-toxic” in data set [9]; “Non-toxic” in data set [11]; “Toxic” in data set [12]. Besides, the Activity result in [22] and in [17] was “Non-toxic” in each case. Moreover, in data set [10], the Ki is 427 nM. Besides, the result in [13] and in data set [14] was Active.

For `Clc1cccc(OCCCCCCN2CCCCC2)c1.O=C(O)C(=O)O`, the result in data set [4], in [24], in [25], in data set [6], in data set [7] and in data set [20] was inactive. In addition, the result in [26], in [27], in [16], in [18] and in [23] was inactive. The Activity entry is “Non-toxic” in [19]; “Toxic” in data set [5]; 25% in [21]; “Non-toxic” in [8]; “Non-toxic” in data set [9]; “Non-toxic” in data set [11]. For the same compound, the Activity result is “Non-toxic” in data set [28]; “Toxic” in [12]; “Non-toxic” in data set [22]; “Non-toxic” in data set [17]; “Non-toxic” in [29]; “Non-toxic” in data set [30]. The Ki in [10] was found to be 255 nM. For the same compound, the result in [13], in data set [14] and in [15] was Active.

`CCC1(c2ccccc2)C(=O)NC(=O)NC1=O` [PHENOBARBITAL]: the ED50 stood at 13.2 mg/kg in data set [1] and 21.8 mg/kg in [2].

The term ED50 denotes the dose at which the effect has come halfway, by size or by number of responders. The Ki is the equilibrium dissociation constant of an inhibitor or competing ligand from its target.

Values taken from ChEMBL document CHEMBL3745596, “Chlorophenoxy aminoalkyl derivatives as histamine H(3)R ligands and antiseizure agents” (Bioorg Med Chem, 2016).
